The results in this text go back to ChEMBL document CHEMBL3739311 (ACS Med Chem Lett, 2015).

≈ marks a conversion by molar mass, not a printed value.

Data set [1] can be described thus: Aqueous solubility of compound. Type of data set: physicochemical.
Data set [2] concerns Human immunodeficiency virus 1. Put plainly: Antiviral activity against HIV-1 X4 expressing reverse transcriptase K103N mutant infected in human CD4+ T cells for 3 days by FACS analysis. Type of data set: functional, organism-based. The settings on record: Human immunodeficiency virus 1, T-cell, 72 h. Put shortly:
(§1)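 Single-round infectivity assay against HIV strains whose RT carries the K101P, K103N or Y181C mutation, alongside a WT X4 strain; EC50 determined.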
A general note: A flow cytometer gives signals particle by particle.

Data set [3] deals with Human immunodeficiency virus type 1 reverse transcriptase (Human immunodeficiency virus 1, UniProt Q72547, K101P). Briefly: Inhibition of HIV-1 reverse transcriptase K101P mutant by fluorescence assay. Put shortly: (§2)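 PicoGreen fluorescence read-out of reverse transcription, run with both RT(WT) and RT(K101P) enzymes; IC50 determined for each enzyme. The fold-change is IC50 for RT(K101P) over IC50 for RT(WT).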

Data set [4] deals with Human immunodeficiency virus 1. Briefly: Antiviral activity against HIV-1 X4 expressing wild-type reverse transcriptase infected in human CD4+ T cells for 3 days by FACS analysis. Type of data set: functional, organism-based. As to conditions: Human immunodeficiency virus 1, X4, T-cell, 72 h. Put shortly:
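Single-round infectivity assay using HIV strains carrying wild-type RT (WT X4); EC50 determined.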

Data set [5] deals with Human immunodeficiency virus 1. Put plainly: Antiviral activity against HIV-1 X4 expressing reverse transcriptase K101P mutant infected in human CD4+ T cells for 3 days by FACS analysis. Type of data set: functional, organism-based. The settings on record: Human immunodeficiency virus 1, T-cell, 72 h. Put shortly: as §1
For data set [6], the system named is Human immunodeficiency virus 1. Briefly: Antiviral activity against HIV-1 X4 expressing reverse transcriptase Y181C mutant infected in human CD4+ T cells for 3 days by FACS analysis. Type of data set: functional, organism-based. As to conditions: Human immunodeficiency virus 1, T-cell, 72 h. Put shortly: as §1
Data set [7] is described as follows: Cytotoxicity against human CD4-positive T cells. Type of data set: cell-based, T-cell.
Data set [8] has as its target Human immunodeficiency virus type 1 reverse transcriptase (Human immunodeficiency virus 1, UniProt Q72547). Put plainly: Inhibition of wild-type HIV-1 reverse transcriptase by fluorescence assay. In outline:
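Reverse transcription inhibition by wild-type RT enzyme, read by PicoGreen fluorescence; IC50 in nM.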

Data set [9] has as its system Human immunodeficiency virus 1. Put plainly: Selectivity index, ratio of IC50 for HIV-1 reverse transcriptase K101P mutant to IC50 for wild-type HIV-1 reverse transcriptase. Put shortly:
as §2

Data set [10] relates to Human immunodeficiency virus 1. Briefly: Antiviral activity against HIV-1 NL4-3 expressing reverse transcriptase E138K mutant infected in MT-2 cells by MTT assay. Type of data set: functional, organism-based. As to conditions: Human immunodeficiency virus 1, NL4-3, MT2.
The test system of data set [11] is Human immunodeficiency virus 1. Briefly: Antiviral activity against HIV-1 NL4-3 expressing reverse transcriptase E138K/M184V mutant infected in MT-2 cells by MTT assay. Type of data set: functional, organism-based. The settings on record: Human immunodeficiency virus 1, NL4-3, MT2. A general note: Tetrazolium dyes change colour on reduction, which living cells bring about.

Consider `Cc1cc(/C=C/C#N)cc(C)c1Nc1ccnc(Nc2ccc(C#N)cc2)n1` [RILPIVIRINE], for which the solubility in [1] is < 0.1 µg/mL. The EC50 was 13 nM in [2], 13 nM in data set [4], 1140 nM in data set [5] and 51 nM in data set [6]. Moreover, half-maximal inhibition in data set [3] (IC50) required 1000 nM.
For the compound `N#Cc1cc2c(Oc3ccccc3OCCn3ccc(=O)[nH]c3=O)cccn2c1`, the EC50 in data set [2] was 3 nM; in [4], 1 nM; in data set [5], 1 nM; in [6], 2 nM; in data set [10] it was 0.9 nM; in [11], 0.75 nM. For the same compound, the IC50 in data set [3] is 1.9 nM; in data set [8], 1.06 nM. Further, the CC50 in data set [7] was > 100000 nM. For the same compound, the Ratio IC50 in [9] is 1.8.
For the compound `O=C1Nc2ccc(Cl)cc2[C@@](C#CC2CC2)(C(F)(F)F)O1` [EFAVIRENZ], the results for the EC50 in [2], in [5] and in data set [6] were 836 nM, 870 nM and 41 nM, respectively.
As for `N#C/C=C/c1cc(F)cc(Oc2ccc(F)cc2OCCn2ccc(=O)[nH]c2=O)c1`, the solubility in [1] was 10.8 µg/mL (≈ 26.3 µM). The EC50 turned out to be 89 nM in [2], 2 nM in data set [4], 2 nM in data set [5] and 8 nM in [6]. Also, the IC50 was found to be 2.2 nM in data set [3] and 2.7 nM in [8]. In addition, the CC50 in data set [7] stood at 45000 nM. Further, the Ratio IC50 in data set [9] came out at 0.8.
Turning to `N#C/C=C/c1cc(Cl)cc(Oc2ccccc2OCCn2ccc(=O)[nH]c2=O)c1`, the EC50 in [2] stood at 50 nM; in data set [4], 5 nM; in data set [5], 8 nM; in data set [6] it was 23 nM; in data set [10], 2.8 nM; in data set [11], 2.2 nM. In addition, the IC50 in data set [3] was determined as 2.1 nM; in data set [8], 3.3 nM. The same compound showed a CC50 in data set [7] of 18000 nM. Moreover, the Ratio IC50 in data set [9] came out at 0.6.

As a reminder, the solubility is the concentration that dissolves in the medium under given conditions. High values mean much dissolved substance, low ones little dissolved substance. Usually EC50 stands for the concentration needed to bring the measured effect to its halfway point. Read a high EC50 as lower potency in that assay. A word on the IC50: it is the concentration that inhibits the measured activity by half. The term CC50 denotes the concentration giving 50% cytotoxicity. Read a low CC50 as harm at low concentration.
